Bioassay records as filed in PubChem.
PHOSPHO1 inh: inhibitors of human PHOSPHO1 phosphatase; Q8TCT1; recombinant PHOSPHO1, absorbance phosphatase assay; inhibition, % at 13.3 µM; actives 1.1% (n = 290,000); in the data active = inhibition above about 60%
Target sequence (Q8TCT1 whole entry, looked up): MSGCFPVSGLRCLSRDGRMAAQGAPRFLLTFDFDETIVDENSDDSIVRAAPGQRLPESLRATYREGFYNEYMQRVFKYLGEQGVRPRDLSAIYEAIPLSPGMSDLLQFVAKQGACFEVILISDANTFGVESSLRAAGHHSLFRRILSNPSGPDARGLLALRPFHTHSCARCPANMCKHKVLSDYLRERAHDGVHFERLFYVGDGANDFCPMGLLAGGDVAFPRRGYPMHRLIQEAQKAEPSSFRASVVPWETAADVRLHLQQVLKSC
pCIP destab: p/CIP protein destabilization | actives 0.01% (n = 290,000) | F442A p/CIP-EGFP cells, EGFP fluorescence, 16 h | decrease of EGFP signal, % at 10 µM | Q05BA5;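 active = EGFP signal decrease of at least 30% at 10 µM or well 3 SD below plate mean, unless failing retest; inactive = the rest, including hits failing retest or dose response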
A3A deaminase: human APOBEC3A DNA deaminase inhibition. actives 0.41% (n = 330,000). recombinant A3A, FAM/TAMRA ssDNA deamination fluorescence. inhibition, % at 20 µM;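 active = at least 40% inhibition at 20 µM here, with at most 30% in a related deaminase screen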
Target sequence (P31941 whole entry, looked up): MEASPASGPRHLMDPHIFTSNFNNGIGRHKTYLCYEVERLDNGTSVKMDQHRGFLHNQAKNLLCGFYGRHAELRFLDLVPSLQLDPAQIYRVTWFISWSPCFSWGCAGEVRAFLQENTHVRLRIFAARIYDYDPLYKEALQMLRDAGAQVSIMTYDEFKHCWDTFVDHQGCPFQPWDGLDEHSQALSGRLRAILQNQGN
Tb MetRS inh: blocks T. brucei methionyl-tRNA synthetase activity. inhibition, % at 11.9 µM. actives 0.4% (n = 360,000). AID 624268. purified T. brucei MetRS, ATP depletion, Kinase-Glo luminescence;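 active = inhibition above a per-plate cutoff of the control wells' mean inhibition plus 3 SD, cut at about 5.5% in these data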
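technique = Kinase-Glo luminescence, ATP depletion format | system = purified MetRS (methionyl-tRNA synthetase) enzyme from Trypanosoma brucei | timing = 15 min preincubation, 2 h reaction, all 25 °C | evaluation = percent inhibition versus plate control medians | dosing = single dose, 11.9 µM final nominal, 0.9% final DMSO | also added = substrates ATP, L-methionine and bulk Escherichia coli tRNA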
A3G deaminase: inhibitors of human APOBEC3G DNA deaminase; inhibition, % at 20 µM; Q9HC16; AID 493012; actives 0.28% (n = 330,000); recombinant A3G, ssDNA deamination FAM/TAMRA fluorescence;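 active = inhibition of at least 40% at 20 µM, with no more than 30% in the related APOBEC3A deaminase screen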
Hits are given with their value; - = inactive; . = not tested or not shown. In the library only some 1.8% were active in any assay of this set; here they are far more common.

SMILES | PHOSPHO1 inh | pCIP destab | A3A deaminase | Tb MetRS inh | A3G deaminase
Cc1ccc(C)c2sc(N)nc12 | - | - | - | - | -
O=C1c2ccccc2CC1Sc1nnc(-c2ccccn2)o1 (stereo not given) | 69.4 | - | . | - | .
Nc1ccccc1SC1CC(=O)N(Cc2ccccc2)C1=O (stereo not given) | - | - | - | - | -
S=c1[nH]nc(COc2ccc(Cl)cc2)o1 | 103 | - | - | - | -
Cc1ccc(NC(=O)Cn2c(=S)[nH]c3ccccc32)cc1 | 62 | - | - | - | -
O=c1c2c(-c3cccs3)csc2[nH]c(=S)n1-c1ccccc1 | 67 | - | - | - | -
COc1ccc(NC(=O)Nc2nnc(Cc3ccc(F)cc3)s2)cc1 | - | - | - | - | -
Cn1cccc1Cc1nnc(SCC(=O)N2CCOCC2)n1CCc1ccccc1 | - | - | - | - | -
COc1cccc(C(c2sc3nc(C)nn3c2O)N2CCc3ccccc3C2)c1 (stereo not given) | 74 | - | - | - | -
Cc1cccc(N2CCN(C(=O)c3ccccc3SCC(=O)N3CCCC3)CC2)c1C | . | . | - | - | -
CN(Cc1ccccc1)C(=O)c1cc(-c2ccc(Br)cc2)on1 | - | - | - | - | -
O=C1COc2ccc(C(=O)CSc3nc4ccccc4c(=O)n3-c3ccc(Cl)c(Cl)c3)cc2N1 | - | - | - | - | -
CCc1ccc(-n2c(SCC(=O)c3ccc4c(c3)NC(=O)CO4)nc3ccccc3c2=O)cc1 | 60 | - | - | - | -
COc1ccc(C(=S)NC2CCCCC2)cc1 | 88 | - | - | - | -
Cc1ccc[n+](CC(=O)N2CCCCC2)c1C | - | - | - | - | -
Cc1ccc(S(=O)(=O)NCCC(=O)NCCc2ccccc2)cc1 | . | . | . | - | .
Cc1cccc(NC(=O)CNC(=O)c2cccc(-n3cccc3)c2)c1C | . | . | - | - | -
CCn1c(SCC(=O)Nc2c(C)n(C)n(-c3ccccc3)c2=O)nc2c1c(=O)n(C)c(=O)n2C | 64 | - | - | - | -
CCn1c(=S)[nH]c2ccccc21 | 71 | - | - | - | -
COCCn1nnnc1C(c1cc2cc(C)ccc2[nH]c1=O)N1CCCCCC1 (stereo not given) | 92 | - | - | - | -
Cc1[nH]c(=S)c(C#N)c(C)c1C(=O)Nc1ccccc1 | 95 | - | - | - | -
CCc1cccc(NC(=O)CSC2=NS(=O)(=O)c3ccccc32)c1 | 94 | - | - | - | -
Cc1cc(C(=O)N(C)Cc2ccc(Br)cc2)no1 | 85 | - | - | - | -
COc1ccc(C2C(C(=O)c3ccc(C)o3)=C(O)C(=O)N2c2cc(C)on2)cc1OC (stereo not given) | 60.5 | - | - | - | -
COc1ccc(C(NC(=O)C2CCN(CCOc3ccc(Cl)cc3Cl)CC2)c2ccccn2)cc1 (stereo not given) | . | . | . | - | .
SMILES | PHOSPHO1 inh | pCIP destab | A3A deaminase | Tb MetRS inh | A3G deaminase
CN1c2ccsc2C(O)=C(C(=S)Nc2ccc(F)c(Cl)c2)S1(=O)=O | 92 | - | - | - | -
O=[N+]([O-])c1cccc(-c2ccc(SCc3cccnc3)nn2)c1 | - | - | - | - | -
CN(CCc1ccccn1)C(=O)CCC1CCCN(C(=O)c2ccsc2)C1 (stereo not given) | 61 | - | - | - | -
CC1CCC(NC(=O)C2CCN(c3cnccn3)CC2)CC1 (stereo not given) | - | - | - | - | -
CC(C)(C)/C(O)=C(/C#N)c1nc2ccccc2[nH]1 | - | - | - | - | -
CCn1c(SCc2nc3cc(OC)c(OC)cc3c(=O)[nH]2)nc2ccccc21 | 60 | - | - | - | -
C=CCNc1sc(C(=O)C(C)(C)C)c(N)c1C#N | - | - | - | - | -
CCc1cccc(NC(=O)C2CCCN(c3ncnc4c3nc3n4CCCCC3)C2)c1 (stereo not given) | 63 | - | - | - | -
O=C(c1ccc(Cl)cc1)N1CCCC(C(=O)N2CCc3ccccc3C2)C1 (stereo not given) | 60 | - | - | - | -
CCCOc1ccc(C(=O)NC(=S)Nc2nc3ccccc3s2)cc1 | 85 | - | - | - | -
CC(C)NC(=O)c1cc(C2CCCCN2C(=O)c2ccccc2)on1 (stereo not given) | . | . | . | - | .
Cc1ccccc1NC(=O)CCNS(=O)(=O)c1ccc2c(c1)CCC(=O)N2 | 62 | - | - | - | -
CCN(C1CCCCC1)S(=O)(=O)CCNC(=O)c1ccc(OC)cc1 | . | . | . | - | .
CCCCC(=O)Nc1ccc(C(=O)N(CC)c2ccccc2C)cc1 | 65.8 | - | - | - | -
CCn1c(-c2cc(Cl)ccc2OC)n[nH]c1=S | 89 | - | - | - | -
COc1cccc2c1OC1(N3CCOCC3)CCCCC1C2C[N+](=O)[O-] (stereo not given) | . | . | . | - | .
COc1cc(NC(=O)CCc2nnc3ccc(N4CCC5(CC4)OCCO5)nn23)cc(OC)c1 | - | - | - | - | -
CCOc1cc(NS(=O)(=O)c2ccc(NC(C)=O)cc2)c(OCC)cc1NC(=O)c1cccs1 | - | - | - | - | -
CCOC(=O)N1CCN(C(=O)CSc2nnc(Cc3cccn3C)n2CCc2ccccc2)CC1 | 62.2 | - | - | - | -
CCCCNS(=O)(=O)c1cccc(NC(=O)[C@H]2C[C@H](O)[C@@H](CO)O2)c1 | . | . | . | - | .
COC(=O)CCC/C=C1/SCC(NC(=O)c2ccccc2)C1=O (stereo not given) | 64 | - | - | - | -
C#CCSc1nnc(CSc2nc3ccccc3s2)n1-c1ccccc1 | 76 | - | - | - | -
O=C(CC(SCCO)c1ccc2c(c1)OCO2)c1cccs1 (stereo not given) | 83 | - | - | - | -
O=C(N/N=C/c1ccc2c(c1)OCO2)c1ccc2c(c1)OCCO2 | - | - | - | - | -
Cc1cccc(/C=N/NC(=O)C(C)Nc2cccc3ccccc23)n1 (stereo not given) | 80 | - | - | - | -
SMILES | PHOSPHO1 inh | pCIP destab | A3A deaminase | Tb MetRS inh | A3G deaminase
CCCCN1C(=O)C(=O)N(CC(=O)N2N=C3/C(=C/c4ccco4)CCCC3C2c2ccco2)C1=O (stereo not given) | 62 | - | - | - | -
COc1ccccc1OCCNC(=O)c1cccc(S(=O)(=O)N2CC(C)OC(C)C2)c1 (stereo not given) | . | - | - | - | -
CCc1ccc(OCc2n[nH]c(=S)n2Cc2ccccc2)cc1 | 90 | - | - | - | -
O=C(COc1ccccc1Cl)Nc1nnc(S(=O)(=O)N2CCCC2)s1 | - | - | - | - | -
COc1ccc(NC(=S)NNC(=O)c2ccccc2OC(F)F)cc1 | 73 | - | - | - | -
Cn1cc(C(=O)Nc2ccc(F)c(Cl)c2)cn1 | - | - | - | - | -
COC(=O)[C@@H](NC(=O)Nc1cccc(OC)c1)C(C)C | 60 | - | - | - | -
Clc1cccc(Nc2ncnc3ccc(Br)cc23)c1 | 62.0 | - | - | - | -
COCCSc1ccccc1C(=O)Nc1ccc([N+](=O)[O-])cc1OC | 64 | - | - | - | -
CCCCc1nnc(NC(=O)c2ccc(-n3cncn3)c([N+](=O)[O-])c2)s1 | . | . | - | - | -
CCCCCCCCS(=O)c1sc2nc(C)cc(C)c2c1N (stereo not given) | 94 | - | - | - | -
